Type in all cases: functional
Experiment [1] deals with Plasmodium berghei. The experiment can be described thus: Antimalarial activity in Plasmodium berghei infected mice (Mus musculus) after subcutaneous 160 mg/kg dose. The procedure, abridged: (§1)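 Normal drug-sensitive P. berghei strain in mice. Compound dissolved or suspended in sesame or peanut oil, given parenterally as a single subcutaneous dose 72 h postinfection.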

In experiment [2] the test system is Plasmodium berghei. The experiment can be described thus: Antimalarial activity in Plasmodium berghei infected mice (Mus musculus) after subcutaneous 320 mg/kg dose. Put shortly: as §1
Experiment [3] deals with Plasmodium berghei. Nature of the experiment: Antimalarial activity in Plasmodium berghei infected mice (Mus musculus) after subcutaneous 640 mg/kg dose. The procedure, abridged:
as §1

Experiment [4] relates to Plasmodium berghei. The experiment can be described thus: (§2) Antimalarial activity in Plasmodium berghei infected mice (Mus musculus) after 80 mg/kg subcutaneous dose. Put shortly: as §1
For experiment [5], the system named is Plasmodium berghei. The experiment can be described thus: Antimalarial activity in Plasmodium berghei infected mice (Mus musculus) after 160 mg/kg subcutaneous dose. The procedure, abridged:
(§3)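 […] in mice infected with a normal drug-sensitive P. berghei strain. Compound dissolved or suspended in sesame or peanut oil, given as a single subcutaneous dose 72 h postinfection.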

In experiment [6] the test system is Plasmodium berghei. Nature of the experiment: Antimalarial activity in Plasmodium berghei infected mice (Mus musculus) after 320 mg/kg subcutaneous dose. Put shortly: as §3
Experiment [7] relates to Plasmodium berghei. The experiment can be described thus: Antimalarial activity Plasmodium berghei infected mice (Mus musculus) after 640 mg/kg subcutaneous dose. Put shortly:
as §3

In experiment [8] the test system is Plasmodium berghei. The experiment is described as §2. Put shortly: as §3
This is another data set of the same source.

For experiment [9], the system named is Plasmodium berghei. The experiment can be described thus: Antimalarial activity in Plasmodium berghei infected mice (Mus musculus) after 40 mg/kg subcutaneous dose. The procedure, abridged: as §3
Experiment [10] has as its system Plasmodium berghei. Nature of the experiment: Antimalarial activity in Plasmodium berghei infected mice (Mus musculus) after 20 mg/kg subcutaneous dose. The procedure, abridged: as §3

Each structure is given as a SMILES string. Several values for one entry are separate records, joined by “and”; a condition that tells them apart may be missing. Equal values may be shown once.

Turning to `COCCC/N=C1\CC(c2cccc(C(F)(F)F)c2)Cc2c1c(=O)c1cc(Cl)ccc1n2O` (centres undefined), the “No. of cured mice” value amounted to 1 in the experiment with Plasmodium berghei [1], 3 in the experiment with Plasmodium berghei [2], 5 with Plasmodium berghei [3] and 1 in the experiment with Plasmodium berghei [4]. For the same compound, the figures for the “Delta mean survival time” value in the experiment with Plasmodium berghei [5] and in the experiment on Plasmodium berghei [6] were 5.1 and 13.8, respectively.
With `Cc1ccc(C2C/C(=N\CCCN(C)C)c3c(n(O)c4ccc(Cl)cc4c3=O)C2)cc1` (centres undefined), the “No. of cured mice” value in the experiment on Plasmodium berghei [2] came out at 2; in the experiment with Plasmodium berghei [3], 4. The “Delta mean survival time” value in the experiment with Plasmodium berghei [5] worked out at 3; with Plasmodium berghei [6], 6; in the experiment on Plasmodium berghei [7] it was 1; with Plasmodium berghei [8], 1.8; with Plasmodium berghei [9], 0.2.
`O=c1c2c(n(O)c3ccc(Cl)cc13)CC(c1ccc(Cl)c(Cl)c1)C/C2=N\CCCNCCO` (centres undefined): the “No. of cured mice” value was found to be 3 in the experiment on Plasmodium berghei [1], 4 in the experiment on Plasmodium berghei [2], 5 in the experiment on Plasmodium berghei [3] and 1 in the experiment with Plasmodium berghei [4]. Also, the “Delta mean survival time” value with Plasmodium berghei [5] is on record as 9.6; with Plasmodium berghei [10], 2; with Plasmodium berghei [6], 11.6; with Plasmodium berghei [8] it was 7.9; in the experiment with Plasmodium berghei [9], 6.6.
With `O=c1c2c(n(O)c3ccc(Cl)cc13)CC(c1cccc(C(F)(F)F)c1)C/C2=N\C1CCN(Cc2ccccc2)CC1` (centres undefined), the entries for the “No. of cured mice” value in the experiment with Plasmodium berghei [1] and with Plasmodium berghei [3] were 2 and 1, respectively. Besides, the “Delta mean survival time” value in the experiment on Plasmodium berghei [5] was found to be 8.6; in the experiment with Plasmodium berghei [6] it was 8.4; in the experiment on Plasmodium berghei [7], 11.1; in the experiment on Plasmodium berghei [8] it was 3.8; with Plasmodium berghei [9] it was 6.8.
Turning to `CCN(CC)Cc1cccc(/N=C2\CC(c3ccc(Cl)c(Cl)c3)Cc3c2c(=O)c2cc(Cl)ccc2n3O)c1` (centres undefined), the “No. of cured mice” value with Plasmodium berghei [1] came to 2; with Plasmodium berghei [2] it was 4; with Plasmodium berghei [3], 4. The “Delta mean survival time” value with Plasmodium berghei [5] was found to be 10.3; in the experiment on Plasmodium berghei [10], 1.6; in the experiment on Plasmodium berghei [6] it was 22.6; in the experiment on Plasmodium berghei [7], 42.6; in the experiment with Plasmodium berghei [8], 8; in the experiment on Plasmodium berghei [9] it was 6.6.
With `O=C1CC(c2cccc3ccccc23)Cc2c1c(=O)c1cc(Cl)ccc1n2O` (centres undefined), the “No. of cured mice” value with Plasmodium berghei [2] worked out at 2; in the experiment on Plasmodium berghei [3], 4. Besides, the “Delta mean survival time” value in the experiment with Plasmodium berghei [5] stood at 6.9; in the experiment on Plasmodium berghei [6], 5.7; in the experiment on Plasmodium berghei [7], 13.7; in the experiment on Plasmodium berghei [8], 2.3.
Consider `O=C1CC(c2ccccc2)Cc2c1c(=O)c1cc(Cl)ccc1n2O` (centres undefined), for which the entries for the “No. of cured mice” value in the experiment on Plasmodium berghei [1], in the experiment on Plasmodium berghei [2] and with Plasmodium berghei [3] were 2, 2 and 3, respectively. Moreover, the “Delta mean survival time” value in the experiment on Plasmodium berghei [5] was 5.7; in the experiment on Plasmodium berghei [10], 1.8; in the experiment on Plasmodium berghei [6] it was 9.3; in the experiment on Plasmodium berghei [7], 11.5; in the experiment on Plasmodium berghei [8] it was 5.6; with Plasmodium berghei [9], 4.
Turning to `CC1C(=O)c2c(nc3ccc(Cl)cc3c2O)CC1c1ccc(Cl)c(C(F)(F)F)c1` (centres undefined), the “No. of cured mice” value in the experiment with Plasmodium berghei [1] is 1; in the experiment with Plasmodium berghei [2] it was 1; in the experiment with Plasmodium berghei [3], 2. Besides, the “Delta mean survival time” value with Plasmodium berghei [5] is listed as 1.5; in the experiment on Plasmodium berghei [10], 0.9; in the experiment with Plasmodium berghei [6], 5; in the experiment on Plasmodium berghei [7], 5.7; in the experiment with Plasmodium berghei [8], 1.1; in the experiment on Plasmodium berghei [9], 0.7.
Regarding `CC1C(=O)c2c(nc3ccc(Cl)cc3c2O)CC1c1ccc(Cl)cc1Cl` (centres undefined), the “No. of cured mice” value is 2 with Plasmodium berghei [1], 2 in the experiment on Plasmodium berghei [2], 5 with Plasmodium berghei [3] and 2 in the experiment with Plasmodium berghei [4]. Moreover, the “Delta mean survival time” value was 15 in the experiment on Plasmodium berghei [5]; 8.2 with Plasmodium berghei [10]; 17 in the experiment with Plasmodium berghei [6]; 1.18 in the experiment with Plasmodium berghei [8]; 10 and 9.3 in the experiment with Plasmodium berghei [9] (40 mg/kg).
In the case of `CCC1/C(=N\CCCN(C)C)c2c(nc3ccc(Cl)cc3c2O)CC1c1ccc(C(F)(F)F)cc1` (centres undefined), the “No. of cured mice” value in the experiment on Plasmodium berghei [2] was 2; in the experiment on Plasmodium berghei [3] (640 mg/kg) it was 4 and 3. In addition, the “Delta mean survival time” value with Plasmodium berghei [10] was 0.3; with Plasmodium berghei [6] it was 10; in the experiment on Plasmodium berghei [7] (640 mg/kg), 6.7 and 10.2; in the experiment with Plasmodium berghei [8], 5.3; in the experiment with Plasmodium berghei [9] it was 3.3.
As for `C/N=C1\CC(c2ccc(Cl)c(Cl)c2)Cc2c1c(=O)c1cc(Cl)ccc1n2O` (centres undefined), the “No. of cured mice” value in the experiment with Plasmodium berghei [3] is 3. The “Delta mean survival time” value in the experiment on Plasmodium berghei [5] is 6.4; in the experiment on Plasmodium berghei [6] it was 10.7; in the experiment with Plasmodium berghei [7], 10.8; with Plasmodium berghei [8], 3.3.
In the same order, the values of `COc1ccc(C2C/C(=N\CCCN(C)C)c3c(n(O)c4ccc(Cl)cc4c3=O)C2)cc1` (centres undefined) are 3, 0.7, 6.5, 8.4 and 0.1.
As for `O=C1CC(c2c(Cl)cccc2Cl)Cc2c1c(=O)c1cc(Cl)ccc1n2O` (centres undefined), the results for the “No. of cured mice” value with Plasmodium berghei [1], with Plasmodium berghei [2] and with Plasmodium berghei [3] were 1, 3 and 2, respectively. In addition, the “Delta mean survival time” value in the experiment on Plasmodium berghei [5] is given as 5.8; with Plasmodium berghei [10] it was 0.7; with Plasmodium berghei [6], 23.9; in the experiment with Plasmodium berghei [7], 11.2; in the experiment on Plasmodium berghei [8], 5.1; in the experiment on Plasmodium berghei [9], 1.5.
For the compound `O=C1CC(c2ccc(Cl)c(Cl)c2)Cc2nc3ccc(Cl)cc3c(O)c21` (centres undefined), the “No. of cured mice” value in the experiment with Plasmodium berghei [1] is recorded as 1; in the experiment on Plasmodium berghei [2] it was 1; with Plasmodium berghei [3], 2. Also, the “Delta mean survival time” value is 7.7 in the experiment on Plasmodium berghei [5], 10.2 with Plasmodium berghei [6], 11.2 in the experiment on Plasmodium berghei [7] and 2.1 in the experiment with Plasmodium berghei [8].
With `Cc1ccc(C2C/C(=N\CCCN(C)C)c3c(nc4ccc(Cl)cc4c3O)C2)cc1` (centres undefined), the “No. of cured mice” value in the experiment on Plasmodium berghei [2] and in the experiment with Plasmodium berghei [3] was 2 throughout. In addition, the “Delta mean survival time” value is on record as 6.6 with Plasmodium berghei [5]; 6.5 in the experiment on Plasmodium berghei [6]; 9.8 in the experiment on Plasmodium berghei [7]; 1.4 in the experiment on Plasmodium berghei [8]; 0.8 in the experiment on Plasmodium berghei [9].
For `O=C1CC(c2ccc(C(F)(F)F)cc2)Cc2nc3ccc(Br)cc3c(O)c21` (centres undefined), the “No. of cured mice” value in the experiment on Plasmodium berghei [1] is 1; in the experiment with Plasmodium berghei [2] it was 3; in the experiment on Plasmodium berghei [3], 4. Also, the “Delta mean survival time” value in the experiment on Plasmodium berghei [5] was found to be 4.4; with Plasmodium berghei [10], 3.6; with Plasmodium berghei [6] it was 10.6; in the experiment with Plasmodium berghei [7] it was 12.8; in the experiment on Plasmodium berghei [8] it was 3; with Plasmodium berghei [9] it was 5.
Turning to `O=C1CC(c2cccc(Br)c2)Cc2c1c(=O)c1cc(Cl)ccc1n2O` (centres undefined), the “No. of cured mice” value is 1 in the experiment with Plasmodium berghei [1], 1 in the experiment on Plasmodium berghei [2] and 4 in the experiment on Plasmodium berghei [3]. In addition, the “Delta mean survival time” value stood at 9.2 with Plasmodium berghei [5]; 0.1 in the experiment with Plasmodium berghei [10]; 10.7 with Plasmodium berghei [6]; 7.9 with Plasmodium berghei [7]; 5.9 with Plasmodium berghei [8]; 2.5 in the experiment with Plasmodium berghei [9].
On to `COc1ccc(C2CC(=O)c3c(n(O)c4ccc(Cl)cc4c3=O)C2)cc1` (centres undefined), for which the “Delta mean survival time” value in the experiment with Plasmodium berghei [5] worked out at 1.4; in the experiment with Plasmodium berghei [10] it was 0.6; with Plasmodium berghei [6], 4.6; in the experiment with Plasmodium berghei [7], 5.7; with Plasmodium berghei [8] it was 1.2; in the experiment on Plasmodium berghei [9], 0.6.
In the case of `O=C1CC(c2ccc(Cl)c(Cl)c2)Cc2c1c(=O)c1ccccc1n2O` (centres undefined), the figures for the “No. of cured mice” value with Plasmodium berghei [2] and in the experiment on Plasmodium berghei [3] were 1 and 2, respectively. Also, the “Delta mean survival time” value in the experiment on Plasmodium berghei [5] is 5.1; in the experiment with Plasmodium berghei [6], 7.7; with Plasmodium berghei [7] it was 12.6; with Plasmodium berghei [8] it was 3.1.
With `CN(C)CCC/N=C1\CC(c2ccc([N+](=O)[O-])cc2)Cc2nc3ccc(Cl)cc3c(O)c21` (centres undefined), the “No. of cured mice” value in the experiment with Plasmodium berghei [3] is 1. In addition, the “Delta mean survival time” value was 8.6 with Plasmodium berghei [5]; 0.4 in the experiment on Plasmodium berghei [10]; 11.6 in the experiment on Plasmodium berghei [6]; 11.8 with Plasmodium berghei [7]; 3 in the experiment with Plasmodium berghei [8]; 1 in the experiment with Plasmodium berghei [9].
On to `CN(C)CCC/N=C1\CC(c2ccncc2)Cc2nc3ccc(Cl)cc3c(O)c21` (centres undefined), for which the “Delta mean survival time” value amounted to 1.3 in the experiment with Plasmodium berghei [5]; 0.7 with Plasmodium berghei [10]; 2.5 with Plasmodium berghei [6]; 4.3 in the experiment with Plasmodium berghei [7]; 1.3 with Plasmodium berghei [8]; 0.1 with Plasmodium berghei [9].
As for `O=C1CC(C2CCCCC2)Cc2c1c(=O)c1cc(Cl)ccc1n2O` (centres undefined), in the experiment with Plasmodium berghei [3], the “No. of cured mice” value was determined as 1. The “Delta mean survival time” value is recorded as 2.9 in the experiment with Plasmodium berghei [5], 6.5 with Plasmodium berghei [6], 12.7 in the experiment with Plasmodium berghei [7] and 2.5 in the experiment with Plasmodium berghei [8].

The values are drawn from ChEMBL document CHEMBL1126276, “Synthesis and antimalarial properties of 1-imino derivatives of 7-chloro-3-substituted-3,4-dihydro-1,9(2H,10H)-acridinediones and related structures” (J Med Chem, 1992).
